Experimental data: ChEMBL document CHEMBL2177058 (J Med Chem, 2012)
pEC50, pIC50, pKi: −log10 of the molar value. Activity calls are given as the source filed them. The rule behind the calls is not given here.

Assays:
[1] = test system: Mus musculus; experiment: Analgesic activity in CD1 mouse assessed as inhibition of acetic acid induced writhing at 2.5 mg/kg, sc dosed 30 mins before acetic acid challenge in presence of 20 mg/kg, sc KOP receptor antagonist nor-BNI; type: functional, organism-based
[2] = test system: Mus musculus; experiment: Analgesic activity in CD1 mouse assessed as inhibition of acetic acid induced writhing dosed subcutaneously 30 mins before acetic acid challenge; type: functional
Method in brief: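 Mice received the drug subcutaneously across a range of doses, then underwent the acetic acid induced writhing test. Inhibition of writhing was scored against a control group. Data are mean SEM, n = 5−6 mice per group. ED₅₀ was taken from the dose–response curve.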

[3] = target: D(2) dopamine receptor (Homo sapiens, UniProt P14416); experiment: biochemical; type: cell-based, CHOp
[4] = target: D(3) dopamine receptor (Homo sapiens, UniProt P35462); experiment: Displacement of [3H]YM-09151-2 from human dopamine D3 receptor expressed in CHOp cells; type: cell-based
[5] = target: D(1A) dopamine receptor (Homo sapiens, UniProt P21728); experiment: Displacement of [3H]SCH-23390 from human dopamine D1 receptor expressed in LHD1 cells; type: cell-based
[6] = target: Delta-type opioid receptor (Homo sapiens, UniProt P41143); experiment: Displacement of [3H]pCl-DPDPE from human delta opioid receptor expressed in CHO cell membranes incubated for 60 mins by liquid scintillation counting
[7] = target: T1, Kappa-type opioid receptor (Homo sapiens, UniProt P41145); experiment: Agonist activity at human kappa opioid receptor expressed in CHO cell membranes incubated for 60 mins by [35S]GTPgammaS binding assay; type: functional
[8] = target: Mu-type opioid receptor (Homo sapiens, UniProt P35372); experiment: Displacement of [3H]DAMGO from human mu opioid receptor expressed in CHO cell membranes incubated for 60 mins by liquid scintillation counting
[9] = target: T1, Kappa-type opioid receptor; experiment: Displacement of [3H]U69,593 from human kappa opioid receptor expressed in CHO cell membranes incubated for 60 mins by liquid scintillation counting
[10] = target: Kappa-type opioid receptor (Cavia porcellus, UniProt P41144); experiment: Displacement of [3H]ethylketocyclazocine from kappa opioid receptor in guinea pig brain
Kappa-type opioid receptor (Cavia porcellus, UniProt P41144), sequence (P41144 whole entry): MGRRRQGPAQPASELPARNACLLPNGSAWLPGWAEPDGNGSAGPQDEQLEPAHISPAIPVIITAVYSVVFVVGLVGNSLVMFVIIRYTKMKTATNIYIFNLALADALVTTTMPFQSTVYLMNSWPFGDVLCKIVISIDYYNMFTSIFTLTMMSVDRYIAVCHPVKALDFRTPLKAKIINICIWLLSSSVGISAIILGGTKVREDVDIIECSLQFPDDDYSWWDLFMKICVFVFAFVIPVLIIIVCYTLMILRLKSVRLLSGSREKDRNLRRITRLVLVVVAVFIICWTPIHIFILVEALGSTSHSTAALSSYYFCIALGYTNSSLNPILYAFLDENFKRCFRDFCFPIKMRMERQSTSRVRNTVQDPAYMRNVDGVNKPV

D(2) dopamine receptor, sequence (P14416 whole entry): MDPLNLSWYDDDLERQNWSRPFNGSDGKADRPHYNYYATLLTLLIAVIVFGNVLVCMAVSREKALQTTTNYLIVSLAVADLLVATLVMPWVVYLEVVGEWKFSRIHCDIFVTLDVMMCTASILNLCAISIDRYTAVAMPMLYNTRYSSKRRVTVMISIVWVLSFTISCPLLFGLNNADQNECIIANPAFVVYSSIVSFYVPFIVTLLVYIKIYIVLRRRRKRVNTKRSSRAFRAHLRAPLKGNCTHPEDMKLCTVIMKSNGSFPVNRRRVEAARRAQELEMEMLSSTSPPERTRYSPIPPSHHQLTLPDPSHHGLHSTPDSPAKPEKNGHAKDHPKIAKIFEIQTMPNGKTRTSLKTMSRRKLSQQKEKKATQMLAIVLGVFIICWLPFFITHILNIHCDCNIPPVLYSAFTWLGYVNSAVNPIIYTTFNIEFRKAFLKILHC
T1 sequence (P41145 whole entry): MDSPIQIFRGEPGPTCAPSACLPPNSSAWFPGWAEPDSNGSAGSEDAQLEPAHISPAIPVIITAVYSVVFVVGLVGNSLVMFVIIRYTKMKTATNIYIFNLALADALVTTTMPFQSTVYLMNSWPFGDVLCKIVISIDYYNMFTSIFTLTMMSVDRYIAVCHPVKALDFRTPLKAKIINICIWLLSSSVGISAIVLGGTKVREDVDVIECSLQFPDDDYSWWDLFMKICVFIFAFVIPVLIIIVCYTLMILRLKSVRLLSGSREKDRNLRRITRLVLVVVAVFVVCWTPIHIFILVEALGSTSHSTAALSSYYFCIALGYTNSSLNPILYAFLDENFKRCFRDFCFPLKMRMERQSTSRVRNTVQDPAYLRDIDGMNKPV
Delta-type opioid receptor, sequence (P41143 whole entry): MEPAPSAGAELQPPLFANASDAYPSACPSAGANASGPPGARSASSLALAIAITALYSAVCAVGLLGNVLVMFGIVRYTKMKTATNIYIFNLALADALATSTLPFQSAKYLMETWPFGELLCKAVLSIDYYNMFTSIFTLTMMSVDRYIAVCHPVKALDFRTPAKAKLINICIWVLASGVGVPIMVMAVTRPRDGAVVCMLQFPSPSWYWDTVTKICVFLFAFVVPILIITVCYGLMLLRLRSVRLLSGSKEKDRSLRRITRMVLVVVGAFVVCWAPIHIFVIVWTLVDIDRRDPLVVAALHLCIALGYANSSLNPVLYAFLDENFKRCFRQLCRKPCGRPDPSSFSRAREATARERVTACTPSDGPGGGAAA
D(1A) dopamine receptor, sequence (P21728 whole entry): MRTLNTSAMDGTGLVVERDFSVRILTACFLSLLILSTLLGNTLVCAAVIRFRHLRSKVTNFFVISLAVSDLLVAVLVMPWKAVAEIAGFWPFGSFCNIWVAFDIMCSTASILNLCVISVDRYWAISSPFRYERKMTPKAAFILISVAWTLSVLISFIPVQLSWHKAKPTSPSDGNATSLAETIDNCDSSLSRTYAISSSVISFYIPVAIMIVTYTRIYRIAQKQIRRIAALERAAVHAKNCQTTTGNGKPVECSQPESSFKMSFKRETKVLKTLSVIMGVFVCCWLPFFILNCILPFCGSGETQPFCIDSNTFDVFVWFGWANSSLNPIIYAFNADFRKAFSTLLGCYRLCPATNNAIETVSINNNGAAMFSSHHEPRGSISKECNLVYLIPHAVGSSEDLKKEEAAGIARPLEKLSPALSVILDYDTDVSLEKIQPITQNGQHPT
Mu-type opioid receptor, sequence (P35372 whole entry): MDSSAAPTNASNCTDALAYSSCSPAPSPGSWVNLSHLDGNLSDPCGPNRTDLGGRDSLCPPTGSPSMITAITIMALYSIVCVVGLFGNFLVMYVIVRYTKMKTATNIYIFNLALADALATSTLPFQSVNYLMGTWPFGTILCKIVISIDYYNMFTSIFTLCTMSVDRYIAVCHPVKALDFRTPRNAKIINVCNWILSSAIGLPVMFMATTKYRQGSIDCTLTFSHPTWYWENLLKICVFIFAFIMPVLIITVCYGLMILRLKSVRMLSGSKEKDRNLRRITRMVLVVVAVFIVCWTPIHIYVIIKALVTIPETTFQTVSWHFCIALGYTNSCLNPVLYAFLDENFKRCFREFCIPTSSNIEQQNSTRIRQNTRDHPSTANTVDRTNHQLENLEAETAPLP
D(3) dopamine receptor, sequence (P35462 whole entry): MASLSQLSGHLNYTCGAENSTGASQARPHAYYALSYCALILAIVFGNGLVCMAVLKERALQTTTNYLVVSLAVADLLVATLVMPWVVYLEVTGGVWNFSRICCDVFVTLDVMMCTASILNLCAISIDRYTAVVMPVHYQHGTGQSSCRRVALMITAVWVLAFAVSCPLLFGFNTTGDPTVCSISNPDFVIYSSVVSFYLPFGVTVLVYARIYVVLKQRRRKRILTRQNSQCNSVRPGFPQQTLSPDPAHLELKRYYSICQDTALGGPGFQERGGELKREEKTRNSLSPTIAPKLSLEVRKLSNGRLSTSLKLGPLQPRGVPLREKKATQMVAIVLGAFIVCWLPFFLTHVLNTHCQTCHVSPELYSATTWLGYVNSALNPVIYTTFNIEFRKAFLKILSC

SMILES: Oc1cccc(CCN(CCc2ccccc2)CC2CCC2)c1
- Activity [1]: inactive
- Activity [2]: Dose-dependent effect
- ED50 ([2]; CD1, sc): 1.91 mg/kg
- pKi [3]: 6.35
- pKi [4]: 6.55
- pKi [5]: < 5.00
- pKi [6]: < 5.00

SMILES: Oc1cccc(CCN(CCc2ccccc2)CC2CC2)c1
- pKi [3]: 6.93
- pKi [4]: 6.77
- pKi [5]: < 5.00
- pKi [6]: < 5.00

SMILES: CCCCN(CCc1ccccc1)CCc1cccc(O)c1
- pKi [3]: 5.91
- pKi [4]: 5.94
- pKi [5]: < 5.00
- pEC50 [7]: 7.34
- pKi [6]: 5.61
- pKi [8]: 6.39
- pKi [9]: 7.96

SMILES: CCCN(CCc1ccccc1)CCc1cccc(O)c1
- pKi [3]: 7.19
- pKi [4]: 7.66
- pKi [5]: < 5.00
- pIC50 [10]: 7.24
- pEC50 [7]: 7.31
- pKi [6]: 5.43
- pKi [8]: 6.23
- pKi [9]: 8.09

SMILES: CCCCCCN(CCc1ccccc1)CCc1cccc(O)c1
- pKi [3]: 6.08
- pKi [4]: 5.94
- pKi [5]: < 5.00
- pEC50 [7]: 6.19
- pKi [6]: 5.45
- pKi [8]: 6.10
- pKi [9]: 6.85

SMILES: CCCCCN(CCc1ccccc1)CCc1cccc(O)c1
- pKi [3]: 5.85
- pKi [4]: 5.96
- pKi [5]: < 5.00
- pEC50 [7]: 7.06
- pKi [6]: 5.88
- pKi [8]: 6.49
- pKi [9]: 7.90
